Values after ≈ are worked out from the molar mass of the structure shown.
Experiments:
Streptococcus pneumoniae [1] = experiment: Antibacterial activity against Streptococcus pneumoniae harboring mef(A) gene after overnight incubation by agar dilution method; type: functional
Procedure, shortened: (§1)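 Clinical isolates collected 1998–2008, with macrolide-resistance genes confirmed by PCR. MICs by agar dilution on Mueller-Hinton agar with 5% sheep blood. Inoculum 10^4 CFU/spot, incubated overnight at 35°C in ambient air. S. pneumoniae ATCC 49619 was the quality-control strain in every run.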

Streptococcus pneumoniae [2] = experiment: Antibacterial activity against Streptococcus pneumoniae harboring erm(B) and mef(A) gene after overnight incubation by agar dilution method; type: functional; procedure, shortened: as §1
Streptococcus pneumoniae [3] = experiment: Antibacterial activity against quinolone-susceptible Streptococcus pneumoniae after overnight incubation by agar dilution method; type: functional
Procedure, shortened: (§2)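 Agar dilution on Mueller-Hinton agar supplemented with 5% sheep blood. Inoculum 10^4 CFU/spot, incubated overnight at 35°C in ambient air. Test strains were clinical pneumococcal isolates. S. pneumoniae ATCC 49619 was included as the quality control strain in each run. MIC range, MIC50 and MIC90 were reported for each susceptibility category.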

Streptococcus pneumoniae [4] = experiment: Antibacterial activity against quinolone-resistant Streptococcus pneumoniae after overnight incubation by agar dilution method; type: functional; procedure, shortened: as §2
Streptococcus pneumoniae [5] = experiment: Antibacterial activity against macrolide-resistant Streptococcus pneumoniae harboring mef(A) gene after overnight incubation by agar dilution method; type: functional
Procedure, shortened: (§3)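 Agar dilution MICs on Mueller-Hinton agar with 5% sheep blood. Inoculum 10^4 CFU/spot, incubated overnight at 35°C in ambient air. Clinical S. pneumoniae or group A streptococcal isolates; resistance genotypes (erm(B), erm(A), mef(A)/mef(E)) were assigned by PCR. S. pneumoniae ATCC 49619 served as QC strain in each run. Range, MIC50 and MIC90 reported per phenotype group.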

Streptococcus pyogenes [6] = experiment: Antibacterial activity against macrolide-susceptible Streptococcus pyogenes after overnight incubation by agar dilution method; type: functional
Procedure, shortened: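 Agar dilution on Mueller-Hinton agar supplemented with 5% sheep blood, inoculum 10^4 CFU/spot, read after overnight incubation at 35°C in ambient air. Clinical isolates with defined genotypes; S. pneumoniae ATCC 49619 quality control strain included in each run. MIC50/MIC90 are MICs inhibiting 50% and 90% of isolates.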

Streptococcus pyogenes [7] = experiment: Antibacterial activity against Streptococcus pyogenes harboring mef(A) gene after overnight incubation by agar dilution method; type: functional; procedure, shortened: as §1
Streptococcus pyogenes [8] = experiment: Antibacterial activity against Streptococcus pyogenes harboring erm(A) gene after overnight incubation by agar dilution method; type: functional; procedure, shortened: as §1
Streptococcus pyogenes [9] = experiment: Antibacterial activity against Streptococcus pyogenes harboring mutation in L4 ribosomal protein after overnight incubation by agar dilution method; type: functional; procedure, shortened: as §1
Streptococcus pyogenes [10] = experiment: Antibacterial activity against macrolide-resistant Streptococcus pyogenes harboring erm(B) gene after overnight incubation by agar dilution method; type: functional; procedure, shortened: as §3
Streptococcus pyogenes [11] = experiment: Antibacterial activity against macrolide-resistant Streptococcus pyogenes harboring mef(A) gene after overnight incubation by agar dilution method; type: functional; procedure, shortened: as §3
Streptococcus pneumoniae [12] = experiment: Antibacterial activity against macrolide-susceptible Streptococcus pneumoniae 1077 after overnight incubation by agar dilution method; type: functional
Streptococcus pneumoniae [13] = experiment: Antibacterial activity against macrolide-susceptible Streptococcus pneumoniae 1077 after 43 passages and 10 compound-free subculturing by retest method; type: functional
Streptococcus pneumoniae [14] = experiment: Antibacterial activity against macrolide-resistant Streptococcus pneumoniae 3665 harboring mef(A) gene after 14 passages and 10 compound-free subculturing by retest method; type: functional; settings: Streptococcus pneumoniae, 3665; read-out: MIC
Streptococcus pneumoniae [15] = experiment: Antibacterial activity against macrolide-resistant Streptococcus pneumoniae 1635 harboring erm(A) gene after 32 passages and 10 compound-free subculturing by retest method; type: functional
Procedure, shortened: (§4)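 Multistep selection by daily serial passage in subinhibitory drug concentrations. Medium was cation-adjusted Mueller-Hinton broth plus 5% lysed horse blood. Each day the next inoculum came from the tube 1–2 dilutions below the MIC whose turbidity matched the growth control, for up to 50 days. Clone MICs by CLSI macrodilution; identity to the parent confirmed by SmaI PFGE.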

Streptococcus pneumoniae [16] = experiment: Antibacterial activity against macrolide-resistant Streptococcus pneumoniae 1635 harboring erm(A) gene after 49 passages and 10 compound-free subculturing by retest method; type: functional; procedure, shortened: as §4
Streptococcus pneumoniae [17] = experiment: Antibacterial activity against macrolide-resistant Streptococcus pneumoniae 2686 harboring mutation in L4 ribosomal protein after 14 passages and 10 compound-free subculturing by retest method; type: functional
Streptococcus pneumoniae [18] = experiment: Antibacterial activity against macrolide-susceptible Streptococcus pneumoniae 7127 harboring S20N mutation in L4 ribosomal protein and A105V mutation in L22 ribosomal protein after 38 passages and 10 compound-free subculturing by retest method; type: functional
Streptococcus pneumoniae [19] = experiment: Antibacterial activity against macrolide-susceptible Streptococcus pneumoniae 7127 harboring S20N mutation in L4 ribosomal protein and A105V mutation in L22 ribosomal protein after 43 passages and 10 compound-free subculturing by retest method; type: functional
Streptococcus pneumoniae [20] = experiment: Antibacterial activity against macrolide-resistant Streptococcus pneumoniae 1635 harboring erm(A) gene after overnight incubation by agar dilution method; type: functional
Streptococcus pneumoniae [21] = experiment: Antibacterial activity against macrolide-resistant Streptococcus pneumoniae 3009 harboring mutation in 23S rRNA after overnight incubation by agar dilution method; type: functional
Streptococcus pyogenes [22] = experiment: Antibacterial activity against macrolide-susceptible Streptococcus pyogenes 2132 after overnight incubation by agar dilution method
Streptococcus pyogenes [23] = experiment: Antibacterial activity against macrolide-susceptible Streptococcus pyogenes 2132 after 28 passages and 10 compound-free subculturing by retest method
Streptococcus pyogenes [24] = experiment: Antibacterial activity against macrolide-resistant Streptococcus pyogenes 2368 harboring erm(B) gene after 6 passages and 10 compound-free subculturing by retest method
Streptococcus pyogenes [25] = experiment: Antibacterial activity against macrolide-resistant Streptococcus pyogenes 2094 harboring erm(A) gene after 5 passages and 10 compound-free subculturing by retest method
Streptococcus pyogenes [26] = experiment: Antibacterial activity against macrolide-resistant Streptococcus pyogenes 2094 harboring erm(A) gene after 6 passages and 10 compound-free subculturing by retest method
Streptococcus pyogenes [27] = experiment: Antibacterial activity against macrolide-resistant Streptococcus pyogenes 2094 harboring erm(A) gene after 22 passages and 10 compound-free subculturing by retest method
Streptococcus pyogenes [28] = experiment: Antibacterial activity against macrolide-resistant Streptococcus pyogenes 2094 harboring erm(A) gene after 34 passages and 10 compound-free subculturing by retest method
Streptococcus pyogenes [29] = experiment: Antibacterial activity against macrolide-resistant Streptococcus pyogenes 237 harboring mutation in L4 ribosomal protein after overnight incubation by agar dilution method
Streptococcus pyogenes [30] = experiment: Antibacterial activity against macrolide-resistant Streptococcus pyogenes 2011 harboring mef(A) gene after 50 passages following overnight incubation by agar dilution method
Streptococcus pyogenes [31] = experiment: Antibacterial activity against macrolide-resistant Streptococcus pyogenes 237 harboring mutation in L4 ribosomal protein after 20 passages and 10 compound-free subculturing by retest method

Structure (SMILES): CCC[C@@H]1C[C@@H](C(=O)N[C@@H]([C@H]2O[C@H](SC)[C@H](O)[C@@H](O)[C@H]2O)[C@H](C)Cl)N(C)C1 [CLINDAMYCIN]
- MIC50 (Streptococcus pneumoniae [1]): 0.06 µg/mL (≈ 0.141 µM)
- MIC90 (Streptococcus pneumoniae [1]): 0.06 µg/mL (≈ 0.141 µM)
- MIC50 (Streptococcus pneumoniae [2]): 0.06 µg/mL (≈ 0.141 µM)
- MIC50 (Streptococcus pneumoniae [3]): 0.06 µg/mL (≈ 0.141 µM)
- MIC90 (Streptococcus pneumoniae [3]): > 64 µg/mL
- MIC50 (Streptococcus pneumoniae [4]): 0.03 µg/mL (≈ 0.0706 µM)
- MIC90 (Streptococcus pneumoniae [4]): 64 µg/mL (≈ 151 µM)
- MIC50 (Streptococcus pneumoniae [5]): 0.06 µg/mL (≈ 0.141 µM)
- MIC90 (Streptococcus pneumoniae [5]): 0.06 µg/mL (≈ 0.141 µM)
- MIC50 (Streptococcus pyogenes [6]): 0.06 µg/mL (≈ 0.141 µM)
- MIC90 (Streptococcus pyogenes [6]): 0.06 µg/mL (≈ 0.141 µM)
- MIC50 (Streptococcus pyogenes [7]): 0.06 µg/mL (≈ 0.141 µM)
- MIC90 (Streptococcus pyogenes [7]): 0.125 µg/mL (≈ 0.294 µM)
- MIC50 (Streptococcus pyogenes [8]): 0.125 µg/mL (≈ 0.294 µM)
- MIC90 (Streptococcus pyogenes [8]): 0.25 µg/mL (≈ 0.588 µM)
- MIC (Streptococcus pyogenes [9]): 0.06 µg/mL (≈ 0.141 µM)
- MIC50 (Streptococcus pyogenes [10]): > 64 µg/mL
- MIC90 (Streptococcus pyogenes [10]): > 64 µg/mL
- MIC50 (Streptococcus pyogenes [11]): 0.06 µg/mL (≈ 0.141 µM)
- MIC90 (Streptococcus pyogenes [11]): 0.125 µg/mL (≈ 0.294 µM)
- MIC (Streptococcus pneumoniae [12]): 0.016 µg/mL (≈ 0.0376 µM)
- MIC (Streptococcus pneumoniae [13]): 0.03 µg/mL (≈ 0.0706 µM)
- MIC (Streptococcus pneumoniae [14]): 0.03 µg/mL (≈ 0.0706 µM)
- MIC (Streptococcus pneumoniae [15]): 0.03 µg/mL (≈ 0.0706 µM)
- MIC (Streptococcus pneumoniae [16]): 0.25 µg/mL (≈ 0.588 µM)
- MIC (Streptococcus pneumoniae [17]): 0.03 µg/mL (≈ 0.0706 µM)
- MIC (Streptococcus pneumoniae [18]): 0.03 µg/mL (≈ 0.0706 µM)
- MIC (Streptococcus pneumoniae [19]): 0.25 µg/mL (≈ 0.588 µM)
- MIC (Streptococcus pneumoniae [20]): 0.06 µg/mL (≈ 0.141 µM)
- MIC (Streptococcus pneumoniae [21]): 1 µg/mL (≈ 2.35 µM)
- MIC (Streptococcus pyogenes [22]): 0.06 µg/mL (≈ 0.141 µM)
- MIC (Streptococcus pyogenes [23]): 0.03 µg/mL (≈ 0.0706 µM)
- MIC (Streptococcus pyogenes [24]): > 64 µg/mL
- MIC (Streptococcus pyogenes [25]): 0.06 µg/mL (≈ 0.141 µM)
- MIC (Streptococcus pyogenes [26]): 0.06 µg/mL (≈ 0.141 µM)
- MIC (Streptococcus pyogenes [27]): > 64 µg/mL
- MIC (Streptococcus pyogenes [28]): > 64 µg/mL
- MIC (Streptococcus pyogenes [29]): 0.06 µg/mL (≈ 0.141 µM)
- MIC (Streptococcus pyogenes [30]): 0.06 µg/mL (≈ 0.141 µM)
- MIC (Streptococcus pyogenes [31]): 0.03 µg/mL (≈ 0.0706 µM)

— ChEMBL document CHEMBL1240350, “In vitro activity of CEM-101 against Streptococcus pneumoniae and Streptococcus pyogenes with defined macrolide resistance mechanisms” (Antimicrob Agents Chemother, 2010)
